One assay has as its target MELK (Homo sapiens, UniProt Q14680). In words: MELK kinase activity inhibition. The format is biochemical. The settings on record: for change of MELK IC50 / activity relative to parent compound 6: weaker than 6 (higher IC50).
The target of the next assay is T1, BMX/ETK (Homo sapiens, UniProt P51813).
T1 sequence (P51813 1-675): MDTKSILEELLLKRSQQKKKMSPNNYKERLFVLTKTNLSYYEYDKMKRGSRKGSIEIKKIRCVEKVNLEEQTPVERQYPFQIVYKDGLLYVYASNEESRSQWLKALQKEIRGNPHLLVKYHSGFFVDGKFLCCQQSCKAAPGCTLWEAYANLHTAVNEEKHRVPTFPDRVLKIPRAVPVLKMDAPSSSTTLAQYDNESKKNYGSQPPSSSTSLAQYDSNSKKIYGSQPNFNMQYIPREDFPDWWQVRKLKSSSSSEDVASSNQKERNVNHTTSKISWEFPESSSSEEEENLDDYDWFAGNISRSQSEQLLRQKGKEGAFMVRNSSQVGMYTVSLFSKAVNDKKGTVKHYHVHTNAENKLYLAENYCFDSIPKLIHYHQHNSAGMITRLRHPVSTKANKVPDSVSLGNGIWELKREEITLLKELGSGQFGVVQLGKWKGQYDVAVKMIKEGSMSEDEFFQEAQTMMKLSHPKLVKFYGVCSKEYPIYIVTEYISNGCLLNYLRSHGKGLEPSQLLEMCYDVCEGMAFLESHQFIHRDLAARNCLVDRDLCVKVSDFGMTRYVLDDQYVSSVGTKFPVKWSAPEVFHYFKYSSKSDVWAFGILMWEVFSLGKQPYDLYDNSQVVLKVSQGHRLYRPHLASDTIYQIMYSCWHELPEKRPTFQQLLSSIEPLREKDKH
In words: Kinase panel IC50, BMX/ETK. It counts as biochemical.

The target of the next assay is JAK1 (Homo sapiens, UniProt P23458). In words: JAK kinase activity, JAK1. It counts as biochemical.
JAK1, sequence (P23458 whole entry): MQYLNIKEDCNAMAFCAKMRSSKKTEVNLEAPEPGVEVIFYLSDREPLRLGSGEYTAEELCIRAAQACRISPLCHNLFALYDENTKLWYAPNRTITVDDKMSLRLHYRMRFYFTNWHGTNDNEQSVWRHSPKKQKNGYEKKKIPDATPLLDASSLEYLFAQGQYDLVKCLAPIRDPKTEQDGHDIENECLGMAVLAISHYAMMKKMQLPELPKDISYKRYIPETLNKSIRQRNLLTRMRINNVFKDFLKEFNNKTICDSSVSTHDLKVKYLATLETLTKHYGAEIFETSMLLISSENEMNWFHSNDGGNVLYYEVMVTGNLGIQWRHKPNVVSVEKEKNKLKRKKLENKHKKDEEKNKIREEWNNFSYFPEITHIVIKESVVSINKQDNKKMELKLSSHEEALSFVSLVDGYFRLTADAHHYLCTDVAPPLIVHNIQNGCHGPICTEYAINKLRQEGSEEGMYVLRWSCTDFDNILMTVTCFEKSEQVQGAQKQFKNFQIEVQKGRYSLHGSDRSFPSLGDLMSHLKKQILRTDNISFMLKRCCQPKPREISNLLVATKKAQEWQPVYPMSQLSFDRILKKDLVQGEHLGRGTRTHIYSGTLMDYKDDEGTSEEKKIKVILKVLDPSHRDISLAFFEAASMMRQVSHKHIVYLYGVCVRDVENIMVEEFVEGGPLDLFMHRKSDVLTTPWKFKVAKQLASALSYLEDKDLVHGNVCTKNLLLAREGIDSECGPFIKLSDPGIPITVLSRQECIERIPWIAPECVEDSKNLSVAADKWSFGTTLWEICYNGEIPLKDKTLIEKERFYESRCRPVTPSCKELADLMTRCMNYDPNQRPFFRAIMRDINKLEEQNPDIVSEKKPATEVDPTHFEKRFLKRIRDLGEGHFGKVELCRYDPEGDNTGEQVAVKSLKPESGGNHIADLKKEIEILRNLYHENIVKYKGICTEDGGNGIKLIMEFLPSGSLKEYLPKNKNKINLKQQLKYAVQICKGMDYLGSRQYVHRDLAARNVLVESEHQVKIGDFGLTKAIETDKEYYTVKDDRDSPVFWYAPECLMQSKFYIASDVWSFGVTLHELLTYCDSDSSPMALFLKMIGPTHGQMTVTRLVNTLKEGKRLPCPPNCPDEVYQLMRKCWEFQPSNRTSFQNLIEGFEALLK
Another assay deals with JAK2 (Homo sapiens, UniProt O60674). The assay can be described thus: JAK kinase activity, JAK2. It counts as biochemical.
JAK2, sequence (O60674 whole entry): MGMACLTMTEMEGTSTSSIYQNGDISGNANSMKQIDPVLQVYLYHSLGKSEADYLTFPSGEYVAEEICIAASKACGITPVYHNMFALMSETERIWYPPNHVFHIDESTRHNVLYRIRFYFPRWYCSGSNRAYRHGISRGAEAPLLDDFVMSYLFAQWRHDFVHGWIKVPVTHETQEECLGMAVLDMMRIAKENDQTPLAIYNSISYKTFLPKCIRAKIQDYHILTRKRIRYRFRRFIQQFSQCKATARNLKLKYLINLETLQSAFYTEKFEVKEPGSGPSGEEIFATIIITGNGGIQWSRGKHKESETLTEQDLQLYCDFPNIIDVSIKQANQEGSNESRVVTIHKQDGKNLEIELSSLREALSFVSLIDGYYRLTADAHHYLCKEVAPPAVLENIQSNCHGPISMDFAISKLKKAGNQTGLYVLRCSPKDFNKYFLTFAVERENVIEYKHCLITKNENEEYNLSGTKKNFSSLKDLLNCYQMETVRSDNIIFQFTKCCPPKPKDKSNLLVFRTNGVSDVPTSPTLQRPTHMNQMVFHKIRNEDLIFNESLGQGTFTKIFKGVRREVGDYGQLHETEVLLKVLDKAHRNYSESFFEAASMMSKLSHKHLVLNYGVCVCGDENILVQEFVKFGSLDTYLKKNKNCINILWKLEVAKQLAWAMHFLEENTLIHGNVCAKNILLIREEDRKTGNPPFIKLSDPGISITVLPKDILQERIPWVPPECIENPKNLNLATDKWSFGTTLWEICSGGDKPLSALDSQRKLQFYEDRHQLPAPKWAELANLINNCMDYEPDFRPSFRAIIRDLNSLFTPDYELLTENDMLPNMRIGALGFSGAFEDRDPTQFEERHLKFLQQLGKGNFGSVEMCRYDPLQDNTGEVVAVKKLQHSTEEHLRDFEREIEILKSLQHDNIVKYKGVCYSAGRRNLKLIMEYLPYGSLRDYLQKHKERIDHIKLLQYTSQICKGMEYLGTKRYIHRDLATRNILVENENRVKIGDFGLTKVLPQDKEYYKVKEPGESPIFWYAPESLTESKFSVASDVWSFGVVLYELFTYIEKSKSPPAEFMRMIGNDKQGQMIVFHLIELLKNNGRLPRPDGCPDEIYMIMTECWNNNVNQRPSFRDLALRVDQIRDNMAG
The next assay concerns the target T2, JAK3 (Homo sapiens, UniProt P52333).
T2 sequence (P52333 1-1124): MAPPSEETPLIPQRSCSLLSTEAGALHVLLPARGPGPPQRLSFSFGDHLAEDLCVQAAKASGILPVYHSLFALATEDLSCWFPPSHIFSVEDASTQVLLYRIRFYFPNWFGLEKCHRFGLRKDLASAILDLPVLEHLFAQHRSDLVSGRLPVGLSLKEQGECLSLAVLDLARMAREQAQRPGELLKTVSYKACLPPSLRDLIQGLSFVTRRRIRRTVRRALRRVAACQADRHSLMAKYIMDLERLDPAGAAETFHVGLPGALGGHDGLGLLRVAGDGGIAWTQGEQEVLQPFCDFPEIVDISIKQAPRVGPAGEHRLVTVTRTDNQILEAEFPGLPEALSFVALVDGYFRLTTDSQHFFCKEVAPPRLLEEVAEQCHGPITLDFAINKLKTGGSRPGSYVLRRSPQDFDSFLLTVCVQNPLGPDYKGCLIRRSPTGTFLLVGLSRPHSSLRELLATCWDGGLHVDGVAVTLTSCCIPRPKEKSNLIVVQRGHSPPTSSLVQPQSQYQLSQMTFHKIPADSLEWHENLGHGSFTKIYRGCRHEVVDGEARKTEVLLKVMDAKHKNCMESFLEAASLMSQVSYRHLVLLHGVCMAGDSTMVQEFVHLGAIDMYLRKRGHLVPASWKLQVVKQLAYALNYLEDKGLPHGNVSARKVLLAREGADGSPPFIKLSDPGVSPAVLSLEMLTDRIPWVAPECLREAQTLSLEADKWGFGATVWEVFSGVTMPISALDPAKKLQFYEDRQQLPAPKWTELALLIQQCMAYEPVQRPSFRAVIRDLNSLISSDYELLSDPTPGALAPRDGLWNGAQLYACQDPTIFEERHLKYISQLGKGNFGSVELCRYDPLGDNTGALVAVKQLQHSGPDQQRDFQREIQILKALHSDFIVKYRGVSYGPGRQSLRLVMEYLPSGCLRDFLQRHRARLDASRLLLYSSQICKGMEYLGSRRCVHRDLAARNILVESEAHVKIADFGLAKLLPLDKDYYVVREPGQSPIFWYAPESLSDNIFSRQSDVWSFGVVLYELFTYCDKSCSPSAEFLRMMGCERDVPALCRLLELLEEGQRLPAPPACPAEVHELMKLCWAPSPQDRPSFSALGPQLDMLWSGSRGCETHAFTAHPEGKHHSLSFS
The assay can be described thus: JAK kinase activity, JAK3. The format is biochemical.

The subject of a further assay is p21WAF1/CIP1. The assay can be described thus: Western blot of p21 levels. The conditions noted are these: 5 μM, from 4 h, sustained over 48 h. The format is cell-based.
A further assay concerns cyclin A2. In words: Western blot of cyclin A2 levels. The format is cell-based. The conditions noted are these: over 48 h. For orientation: In western blotting, separated proteins are transferred to a membrane and probed.
The subject of another assay is p53. The assay can be described thus: Western blot of p53 levels. The format is cell-based.
A further assay deals with phospho p53 (Ser15). The assay can be described thus: Western blot of p53 Ser15 phosphorylation. It counts as cell-based. The settings on record: MDA-MB-468 cells, over 48 h.
In another assay the test system is MDMX. The assay can be described thus: Immunoblot of MDMX levels. The format is cell-based. The conditions noted are these: MDA-MB-231 cells, increasing concentration. Summed up:
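MDA-MB-231 cells (DMEM, 10% FBS, 37 °C, 5% CO2) were exposed to rising test compound concentrations. Whole-cell RIPA lysates with protease and phosphatase inhibitors were prepared, and 30 µg protein was resolved by 10% SDS-PAGE and moved to nitrocellulose. Blots were probed with primary antibody overnight at 4 °C, then with IRDye 800 anti-mouse or Alexa Fluor 680 anti-rabbit IgG for 1 h at RT. Bands were read by infrared imaging.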

The next assay concerns phospho STAT3 (Tyr705). In words: Western blot of STAT3 phosphorylation. It counts as cell-based.
The next assay has as its system phospho Akt. The assay can be described thus: Western blot of Akt phosphorylation. It counts as cell-based.
Another assay has as its system survivin. The assay can be described thus: Western blot of survivin levels. It counts as cell-based. The conditions noted are these: sustained over 48 h.
Another assay concerns Bcl-XL. The assay can be described thus: Western blot of Bcl-XL levels. It counts as cell-based.
The next assay relates to LC3B-II. The assay can be described thus: Autophagy assay. It counts as cell-based. The settings on record: for LC3B-II levels: 4 h, 6 at 5 μM, BafA1 at 100 nM, versus DMSO. An outline of the steps: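 MDA-MB-231 or MDA-MB-468 cells in DMEM with 10% FBS at 37 °C, 5% CO2, treated 4 h with test compound or DMSO vehicle. Hypoxia (1% O2) served as the autophagy positive control. Bafilomycin A1 (100 nM) was added 4 h before harvest. Cells were lysed in NP40 buffer with protease and phosphatase inhibitors, run on SDS-PAGE and transferred to PVDF. Blots were probed overnight at 4 °C with anti-LC3B (1:3000), then HRP secondary (1:10,000), with ECL detection of LC3B-I and LC3B-II.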

MELK, sequence (Q14680 whole entry): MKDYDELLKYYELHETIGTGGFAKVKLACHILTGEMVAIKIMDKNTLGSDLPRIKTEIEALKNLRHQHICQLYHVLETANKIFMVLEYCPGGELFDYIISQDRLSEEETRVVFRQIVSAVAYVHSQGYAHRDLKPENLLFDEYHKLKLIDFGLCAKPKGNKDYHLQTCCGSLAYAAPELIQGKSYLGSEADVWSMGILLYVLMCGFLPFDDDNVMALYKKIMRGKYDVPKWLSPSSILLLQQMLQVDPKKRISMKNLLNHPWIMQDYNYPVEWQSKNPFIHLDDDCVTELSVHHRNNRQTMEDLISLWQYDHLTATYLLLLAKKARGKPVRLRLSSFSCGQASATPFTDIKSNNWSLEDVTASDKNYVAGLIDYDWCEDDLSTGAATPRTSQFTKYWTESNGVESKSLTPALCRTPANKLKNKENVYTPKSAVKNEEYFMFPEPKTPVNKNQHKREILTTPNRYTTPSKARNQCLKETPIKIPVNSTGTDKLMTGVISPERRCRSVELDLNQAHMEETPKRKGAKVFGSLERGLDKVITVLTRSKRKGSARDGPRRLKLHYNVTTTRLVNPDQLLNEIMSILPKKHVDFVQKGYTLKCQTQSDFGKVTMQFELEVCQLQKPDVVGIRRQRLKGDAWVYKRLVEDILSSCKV

For `CCN(CC)CCCC(C)Nc1nc(/C=C/c2c(Cl)cc(Cl)cc2Cl)nc2ccc(N)cc12` (stereo not shown) [Compound 6, (E)-N^4-(5-(diethylamino)pentan-2-yl)-2-(2,4,6-trichlorostyryl) quinazoline-4,6-diamine], the IC50 at MELK and at BMX/ETK was roughly 1000 nM throughout. In addition, the “inhibition of JAK kinase activity (JAK1)” value against JAK1 is “lack of inhibition”. At JAK2, the “inhibition of JAK kinase activity (JAK2)” value is given as “lack of inhibition”. Moreover, the “inhibition of JAK kinase activity (JAK3)” value on JAK3 is reported as “lack of inhibition”. Further, the p21WAF1/CIP1 level result in the assay on p21WAF1/CIP1 (MDA-MB-231 cells) and with p21WAF1/CIP1 (MDA-MB-468 cells) was “up-regulated” in each case. Moreover, the “cyclin A2 level” value with cyclin A2 (MDA-MB-231 cells) and with cyclin A2 (MDA-MB-468 cells) was “down-regulated” throughout. Further, the p53 levels entry was “does not affect” in the assay on p53 (MDA-MB-231 cells) and “no effect” in the assay on p53 (MDA-MB-468 cells, over 48 h). Besides, the “phosphorylation at Ser15 of p53” value in the assay on phospho p53 (Ser15) is listed as “inhibited”. Moreover, the MDMX levels result in the assay with MDMX is given as “increase”. Further, the STAT3 phosphorylation entry in the assay on phospho STAT3 (Tyr705) (MDA-MB-231 cells, levels recover more slowly) is given as “inhibited”; in the assay on phospho STAT3 (Tyr705) (MDA-MB-468 cells), “inhibited”. In the assay on phospho STAT3 (Tyr705) (MDA-MB-468 cells, at 4 h, levels restored after 8 h), the “STAT3 phosphorylation, time course” value was “completely inhibited”. For the same compound, in the assay on phospho Akt, the Akt phosphorylation result is given as “no effect”. For the same compound, the survivin level result with survivin (MDA-MB-231 cells) and in the assay with survivin (MDA-MB-468 cells) was “down-regulation” throughout. The Bcl-XL expression entry with Bcl-XL (MDA-MB-231 cells) and with Bcl-XL (MDA-MB-468 cells) was “reduced expression” throughout. Also, the LC3B-II levels result in the assay with LC3B-II (MDA-MB-231 cells) and in the assay on LC3B-II (MDA-MB-468 cells) was “pronounced increase” each time. For the same compound, the autophagic flux entry in the assay with LC3B-II (MDA-MB-468 or MDA-MB-231 cells, LC3B-II not further increased by co-treatment with BafA1) is on record as “inhibiting autophagic flux”.

Regarding `Nc1ccc2nc(/C=C/c3ccc(C(F)(F)F)cc3)nc(NCCCN3CCOCC3)c2c1` [Compound 20], on MELK, the “change of MELK IC50 / activity relative to parent compound 6” value is “twofold reduction”.

Consider `CCN(CC)CCCCNc1nc(/C=C/c2c(Cl)cc(Cl)cc2Cl)nc2ccc(N)cc12` [Compound 18, (E)-N^4-(4-(diethylamino)butyl)-2-(2,4,6-trichlorostyryl) quinazoline-4,6-diamine], for which the “change of MELK IC50 / activity relative to parent compound 6” value on MELK is given as “little effect”.

As for `CO/C1=C\C(C)=C\[C@@H](C)[C@@H](O)[C@@H](C)C/C(C)=C/C=C/[C@H](OC)[C@@H]([C@@H](C)[C@@H](O)[C@H](C)[C@@]2(O)C[C@@H](O)[C@H](C)[C@@H](C(C)C)O2)OC1=O` [BafA1, Bafilomycin A1, reference compound], the LC3B-II levels result was “more modest increase” in the assay with LC3B-II (MDA-MB-231 cells) and “substantial increase” with LC3B-II (MDA-MB-468 cells).

Usually IC50 stands for the concentration that inhibits the measured activity by half. A higher IC50 goes with a need for much substance.

Values taken from publication PMC6668347 (Bioorganic & medicinal chemistry, 2017).
